In ChEMBL document CHEMBL3580633, “Benzoxaborole antimalarial agents. Part 4. Discovery of potent 6-(2-(alkoxycarbonyl)pyrazinyl-5-oxy)-1,3-dihydro-1-hydroxy-2,1-benzoxaboroles” (J Med Chem, 2015):

How the values were obtained:
[1] = tested on: Plasmodium berghei; assay: Antiplasmodial activity against Plasmodium berghei infected in Swiss Webster mouse assessed as mouse survival at 100 mg/kg, po dosed once daily for 4 consecutive days beginning 1 hr after initial infection and measured on day 8 post infection by Giemsa staining method; assay type: functional
In short: (§1)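 Female Swiss Webster mice (about 20 g) infected ip with 6 × 10^6 P. berghei-infected erythrocytes. Oral gavage once daily for 4 days, starting 1 h after infection. Vehicle PEG300/propylene glycol/water (55/25/20 by weight). Giemsa-smear parasitemia counted daily from day 4. Mice euthanised above 50% parasitemia. Survival followed to day 21, 5 mice per dose, chloroquine 30 mg/kg as reference.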

[2] = tested on: Plasmodium berghei; assay: Antiplasmodial activity against Plasmodium berghei infected in Swiss Webster mouse assessed as mouse survival at 100 mg/kg, po dosed once daily for 4 consecutive days beginning 1 hr after initial infection and measured on day 11 post infection by Giemsa staining method; assay type: functional; in short: as §1
[3] = tested on: Plasmodium berghei; assay: Antiplasmodial activity against Plasmodium berghei infected in Swiss Webster mouse assessed as mouse survival at 11 mg/kg, po dosed once daily for 4 consecutive days beginning 1 hr after initial infection and measured on day 5 post infection by Giemsa staining method; assay type: functional; in short: as §1
[4] = tested on: Plasmodium berghei; assay: Antiplasmodial activity against Plasmodium berghei infected in Swiss Webster mouse assessed as mouse survival at 100 mg/kg, po dosed once daily for 4 consecutive days beginning 1 hr after initial infection and measured on day 12 post infection by Giemsa staining method; assay type: functional; in short: as §1
[5] = tested on: Plasmodium berghei; assay: Antiplasmodial activity against Plasmodium berghei infected in Swiss Webster mouse assessed as mouse survival at 1 mg/kg, po dosed once daily for 4 consecutive days beginning 1 hr after initial infection and measured on day 7 post infection by Giemsa staining method; assay type: functional; in short: as §1
[6] = tested on: Plasmodium berghei; assay: Antiplasmodial activity against Plasmodium berghei infected in Swiss Webster mouse assessed as mouse survival at 33 mg/kg, po dosed once daily for 4 consecutive days beginning 1 hr after initial infection and measured on day 11 post infection by Giemsa staining method; assay type: functional
In short: (§2)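 Female Swiss Webster mice (about 20 g) were infected ip with 6 × 10^6 P. berghei-infected erythrocytes from a donor mouse. They were dosed by oral gavage once daily for 4 days, starting 1 h post-infection, in PEG 300/propylene glycol/water (55/25/20 by weight). Parasitemia was read daily on Giemsa smears from day 4, and mice were euthanized above 50% parasitemia. Percent survival was tracked to 21 days.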

[7] = tested on: Plasmodium berghei; assay: Antiplasmodial activity against Plasmodium berghei infected in Swiss Webster mouse assessed as mouse survival at 11 mg/kg, po dosed once daily for 4 consecutive days beginning 1 hr after initial infection and measured on day 6 post infection by Giemsa staining method; assay type: functional; in short: as §1
[8] = tested on: Plasmodium berghei; assay: Antiplasmodial activity against Plasmodium berghei infected in Swiss Webster mouse assessed as mouse survival at 100 mg/kg, po dosed once daily for 4 consecutive days beginning 1 hr after initial infection and measured on day 6 post infection by Giemsa staining method; assay type: functional; in short: as §1
[9] = tested on: Plasmodium berghei; assay: Antiplasmodial activity against Plasmodium berghei infected in Swiss Webster mouse assessed as mouse survival at 11 mg/kg, po dosed once daily for 4 consecutive days beginning 1 hr after initial infection and measured on day 8 post infection by Giemsa staining method; assay type: functional; in short: as §1
[10] = tested on: Plasmodium berghei; assay: Antiplasmodial activity against Plasmodium berghei infected in Swiss Webster mouse assessed as mouse survival at 11 mg/kg, po dosed once daily for 4 consecutive days beginning 1 hr after initial infection and measured on day 10 post infection by Giemsa staining method; assay type: functional; in short: as §1
[11] = tested on: Plasmodium berghei; assay: Antiplasmodial activity against Plasmodium berghei infected in Swiss Webster mouse assessed as mouse survival at 33 mg/kg, po dosed once daily for 4 consecutive days beginning 1 hr after initial infection and measured on day 12 post infection by Giemsa staining method; assay type: functional; in short: as §2
[12] = tested on: Plasmodium berghei; assay: Antiplasmodial activity against Plasmodium berghei infected in Swiss Webster mouse assessed as mouse survival at 11 mg/kg, po dosed once daily for 4 consecutive days beginning 1 hr after initial infection and measured on day 11 post infection by Giemsa staining method; assay type: functional; in short: as §1
[13] = tested on: Plasmodium berghei; assay: Antiplasmodial activity against Plasmodium berghei infected in Swiss Webster mouse assessed as mouse survival at 1 mg/kg, po dosed once daily for 4 consecutive days beginning 1 hr after initial infection and measured on day 4 post infection by Giemsa staining method; assay type: functional; in short: as §1
[14] = tested on: Plasmodium berghei; assay: Antiplasmodial activity against Plasmodium berghei infected in Swiss Webster mouse assessed as mouse survival at 100 mg/kg, po dosed once daily for 4 consecutive days beginning 1 hr after initial infection and measured on day 4 post infection by Giemsa staining method; assay type: functional; in short: as §1
[15] = tested on: Plasmodium berghei; assay: Antiplasmodial activity against Plasmodium berghei infected in Swiss Webster mouse assessed as mouse survival at 11 mg/kg, po dosed once daily for 4 consecutive days beginning 1 hr after initial infection and measured on day 12 post infection by Giemsa staining method; assay type: functional; in short: as §1
[16] = tested on: Jurkat; assay: Cytotoxicity against human Jurkat cells incubated for 72 hrs by MTT assay; assay type: cell-based
[17] = tested on: Plasmodium berghei; assay: Antiplasmodial activity against Plasmodium berghei infected in Swiss Webster mouse assessed as mouse survival at 1 mg/kg, po dosed once daily for 4 consecutive days beginning 1 hr after initial infection and measured on day 6 post infection by Giemsa staining method; assay type: functional; in short: as §1
[18] = Volume of distribution at steady state in CD1 mouse at 5 mg/kg, iv by HPLC coupled to tandem mass spectrometry; assay type: ADME, organism-based; conditions: in vivo, read-out: Vdss
In short: (§3)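 Adult female CD-1 mice received 5 mg/kg by both the iv and the oral-gavage route. Two vehicles were used: PEG 400/dimethylacetamide/water (45/10/45, pH 5.8), or PEG 300/propylene glycol/water (55/25/20, pH 5.9). Blood samples were collected and drug was quantified by HPLC-tandem MS.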

[19] = Cmax in CD1 mouse at 5 mg/kg, po by HPLC coupled to tandem mass spectrometry; assay type: ADME, organism-based; set-up: dose 5 mg/kg, route oral; conditions: in vivo; in short: as §3
[20] = Tmax in CD1 mouse at 5 mg/kg, po by HPLC coupled to tandem mass spectrometry; assay type: ADME, organism-based; conditions: in vivo; in short: as §3
[21] = Clearance in CD1 mouse at 5 mg/kg, iv by HPLC coupled to tandem mass spectrometry; assay type: ADME, organism-based; conditions: in vivo; in short: as §3
[22] = Terminal half life in CD1 mouse at 5 mg/kg, iv by HPLC coupled to tandem mass spectrometry; assay type: ADME, organism-based; conditions: in vivo, read-out: beta t1/2 (converted); in short: as §3
[23] = Stability in mouse liver microsomes assessed as compound remaining at 1 uM incubated for 1 hr in presence of NADPH by LC/MS/MS method; assay type: ADME
In short: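 Compound at 1 μM final (from a 1 mg/mL DMSO stock) was incubated with mouse or human liver microsomes (0.5 mg/mL protein) in 100 mM potassium phosphate, pH 7.4, at 37 °C with shaking, with or without 1 mM NADPH. Samples were taken over 0–120 min and tested in duplicate. Reactions were quenched with cold acetonitrile plus internal standard and analyzed by LC/MS/MS.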

[24] = AUC (0 to infinity) in CD1 mouse at 5 mg/kg, iv by HPLC coupled to tandem mass spectrometry; assay type: ADME, organism-based; set-up: dose 5 mg/kg, route intravenous, time infinity; conditions: in vivo; in short: as §3
[25] = tested on: Mus musculus; assay: Oral bioavailability in CD1 mouse at 5 mg/kg by HPLC coupled to tandem mass spectrometry; assay type: ADME, organism-based; conditions: in vivo; in short: as §3
[26] = tested on: Plasmodium falciparum; assay: Antimalarial activity against chloroquine-sensitive Plasmodium falciparum 3D7 cultured in human erythrocytes incubated for 48 hrs by [3H]-hypoxanthine incorporation assay; assay type: functional, organism-based
In short: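 3D7 parasites in human erythrocytes, RPMI-1640 with 0.5% Albumax II, […], 37 °C, 5% O2/5% CO2. Asynchronous cultures (0.5% parasitemia, 2% hematocrit) given 3-fold serial dilutions for 24 h. [3H]hypoxanthine then added for a further 24 h, and incorporation counted by scintillation. Normalised to drug-free infected cells. IC50 from at least three independent experiments.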

Compound | survival at 100 mg/kg [1] [%] | survival at 100 mg/kg [2] [%] | survival at 11 mg/kg [3] [%] | survival at 100 mg/kg [4] [%] | survival at 1 mg/kg [5] [%] | survival at 33 mg/kg [6] [%] | survival at 11 mg/kg [7] [%] | survival at 100 mg/kg [8] [%] | survival at 11 mg/kg [9] [%] | survival at 11 mg/kg [10] [%] | survival at 33 mg/kg [11] [%] | survival at 11 mg/kg [12] [%] | survival at 1 mg/kg [13] [%] | survival at 100 mg/kg [14] [%] | survival at 11 mg/kg [15] [%] | IC50 [16] [nM] | survival at 1 mg/kg [17] [%] | Vd [18] [L/kg] | Cmax [19] [ng/mL] | IC50 [26] [nM] | other results
O=C(O)c1cnc(Oc2ccc3c(c2)B(O)OC3)cn1 | 100 | 60 | 100 | 0 | 80 | 40 | 100 | 100 | 60 | 20 | 0 | 20 | 100 | 100 | 0 | > 100000 | 100 |  |  |  | 
NC(=O)c1cnc(Oc2ccc3c(c2)B(O)OC3)cn1 | 100 |  | 100 |  | 60 |  | 100 | 100 | 100 | 0 |  |  | 100 | 100 |  | 48200 | 100 | 0.973 | 1380 | 350 | Tmax [20]: 15 min; clearance [21]: 37.7 mL/min/kg; half-life [22]: 24 min; Stability [23]: 97%; AUC(0-inf) [24]: 2200 ng·h/mL; F [25]: 99%
COC(=O)c1cnc(Oc2ccc3c(c2)B(O)OC3)cn1 | 100 | 100 | 100 | 100 | 100 | 100 | 100 | 100 | 100 | 80 | 20 | 80 | 100 | 100 | 0 | 7590 | 100 | 0.926 | 160 | 1.9 | Tmax [20]: 15 min; clearance [21]: 208 mL/min/kg; half-life [22]: 18 min; Stability [23]: 0%; AUC(0-inf) [24]: 400 ng·h/mL; F [25]: 23%
O=C(O)c1ccc(Oc2ccc3c(c2)B(O)OC3)cn1 | 80 |  | 100 |  | 60 |  | 100 | 100 | 40 |  |  |  | 100 | 100 |  |  | 100 |  |  | 540 | 
